Where “and” joins values, the source holds several entries; their conditions need not be identical. Identical values can stand only once. Calls of active or inactive are those of the source.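 How the source made its calls: active means compounds lowering cell ATP signal with a fitted AC50 no higher than twice the top tested dose; inconclusive means flat curve with 30 to 70% signal loss, or poor fit; inactive means the rest.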
Test system: SK-MEL-5 viability, ATP luminescence (CellTiter-Glo), 24 h
Assay: ATP-based cytotoxicity in parental melanoma cells – cell-based, CellTiter-Glo, dry powder samples, set 2, orthogonal assay for MITF inhibitor project, dose response (AID 624289)
Conditions: not given
Procedure, shortened: (§1)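 system = SK-MEL-5 human melanoma cells, parental line of primary-screen reporter | input = 3000 SK-MEL-5 cells per well | buffer or medium = phenol red-free growth medium | dosing = pinned compound dose series | times = 24 h compound treatment at 37 °C, 5 min read delay | signal = ATP luminescence, CellTiter-Glo | measure = cell viability inferred from cellular ATP level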

| Structure (SMILES) | AC50 |
| --- | --- |
| COc1ccc(C2=C(NC(=O)c3ccc(Cl)cc3)C(=O)c3ccccc3C2=O)cc1 | 25.2 µM |
| C=CCNC1=C(NCCCN2CCOCC2)C(=O)c2ccccc2C1=O | 33.1 µM |
| COC1=C(NS(=O)(=O)c2ccccc2)C(=O)c2ccccc2C1=O | 7.28 µM |
| NC1=CC(=O)c2ccccc2C1=O | 7.35 µM |
| COc1cccc(C2=C(NC(=O)c3ccccc3)C(=O)c3ccccc3C2=O)c1 | 19.1 µM |
| O=C1C(NS(=O)(=O)c2ccc(Br)cc2)=C(N2CCSCC2)C(=O)c2ccccc21 | 32.5 µM |
| COc1ccc(C2=C(NC(=O)c3cccc(Cl)c3)C(=O)c3ccccc3C2=O)cc1 | 23.1 µM |
| O=C(NC1=C(N2CCSCC2)C(=O)c2ccccc2C1=O)c1ccccc1 | 13.2 µM |
| COc1ccc(S(=O)(=O)N(C(C)=O)c2ccc(OC(C)=O)c3ccccc23)cc1[N+](=O)[O-] | 19.9 µM |
| COc1ccc(C2=C(NC(=O)c3cccc(OC)c3)C(=O)c3ccccc3C2=O)cc1 | 24.4 µM |
| CCN(CC)CCCNC1=C(N(C)C(C)=O)C(=O)c2ccccc2C1=O | 3.19 µM |
| CCN1CCN(C2=C(NC(=O)c3ccc(Br)cc3)C(=O)c3ccccc3C2=O)CC1 | 3.7 µM |
| O=C1C=C(Nc2ccccc2)C(=O)c2ccccc21 | 1.46 µM |
| CC(=O)NC1=C(c2ccc(Cl)cc2)C(=O)c2ccccc2C1=O | 15.8 µM |
| COc1ccc(C2=C(NC(=O)c3ccc(OC)cc3-c3cccc(OC)c3)C(=O)c3ccccc3C2=O)cc1 | > 70 µM (inactive) |
| C=CCNC1=C(NS(=O)(=O)c2ccc(Br)cc2)C(=O)c2ccccc2C1=O | 24.4 µM |
| CCN1CCN(C2=C(NS(=O)(=O)c3ccc(Br)cc3)C(=O)c3ccccc3C2=O)CC1 | 25.4 µM |
| C=CCNC1=C(N2CCOCC2)C(=O)c2ccccc2C1=O | 6.79 µM |
| O=C1C(NS(=O)(=O)c2ccccc2)=C(N2CCOCC2)C(=O)c2ccccc21 | 19.4 µM |
| O=C1C(NS(=O)(=O)c2ccc(Br)s2)=C(N2CCCCC2)C(=O)c2ccccc21 | 28.9 µM |
| C=C1C(=O)OC2C1CC/C(C)=C\CCC1(C)OC21 (centres undefined) | > 70 µM (inactive) |
| CN1CCN(C2=C(NS(=O)(=O)c3ccc(Br)cc3)C(=O)c3ccccc3C2=O)CC1 | > 70 µM (inactive) |

| Structure (SMILES) | AC50 |
| --- | --- |
| O=C(NC1=C(c2ccc(Oc3ccccc3)cc2)C(=O)c2ccccc2C1=O)c1ccccc1 | > 70 µM (inactive) |
| CCN(CC)CCCCNC1=C(Nc2ccccc2)C(=O)c2ccccc2C1=O | 33.2 µM |
| CC(=O)NC1=C(c2ccc3c(c2)oc2ccccc23)C(=O)c2ccccc2C1=O | 17.4 µM |
| O=C(NC1=C(c2ccccc2)C(=O)c2ccccc2C1=O)c1ccco1 | 20.4 µM |
| CCN1CCN(C2=C(N(C)C(C)=O)C(=O)c3ccccc3C2=O)CC1 | 3.29 µM |
| C[C@@H](NC1=C(Nc2ccccc2)C(=O)c2ccccc2C1=O)c1ccccc1 | > 70 µM (inactive) |
| CCN1CCN(C2=C(NC(=O)c3ccccc3)C(=O)c3ccccc3C2=O)CC1 | 5.2 µM |
| COc1ccc(C2=C(NC(C)=O)C(=O)c3ccccc3C2=O)cc1 | 11.7 µM |
| O=C(NC1=C(c2ccc(OC(F)(F)F)cc2)C(=O)c2ccccc2C1=O)c1ccccc1 | 24.3 µM |
| CN1CCN(C2=C(Nc3ccccc3)C(=O)c3ccccc3C2=O)CC1 | 14.1 µM |
| NC1=C(c2ccc(OC(F)(F)F)cc2)C(=O)c2ccccc2C1=O | > 70 µM (inactive) |
| O=C1C(Nc2ccccc2)=C(N2CCN(c3ccccc3)CC2)C(=O)c2ccccc21 | > 70 µM (inactive) |
| C=CCNC1=C(N2CCN(CC)CC2)C(=O)c2ccccc2C1=O | 20.1 µM |
| C=CCNC1=C(NCCCN(CC)CC)C(=O)c2ccccc2C1=O | 11.5 µM |
| O=C(CNc1cccc2ccccc12)N/N=C/c1ccc([N+](=O)[O-])o1 | 19.8 µM |
| Cc1ccc(C(=O)NC2=C(c3ccc(OC(F)(F)F)cc3)C(=O)c3ccccc3C2=O)o1 | 29.5 µM |
| O=C1C(NS(=O)(=O)c2ccc(Br)cc2)=C(N2CCCCC2)C(=O)c2ccccc21 | 32.6 µM |
| CC(=O)N(C)C1=C(N2CCN(C)CC2)C(=O)c2ccccc2C1=O | 3.16 µM |
| Cc1ccc(C(=O)NC2=C(c3ccccc3)C(=O)c3ccccc3C2=O)o1 | 19.3 µM |
| CCN1CCN(C2=C(Nc3ccccc3)C(=O)c3ccccc3C2=O)CC1 | 14.2 µM |
| O=C(NC1=C(Cl)C(=O)c2ccccc2C1=O)c1ccccc1 | 4.73 µM |
| O=C(NC1=C(c2ccc(OC(F)(F)F)cc2)C(=O)c2ccccc2C1=O)c1ccco1 | 23.1 µM |

| Structure (SMILES) | AC50 |
| --- | --- |
| CC(=O)N(C)C1=C(N2CCOCC2)C(=O)c2ccccc2C1=O | 5.55 µM |
| CCN1CCN(C2=C(NS(=O)(=O)c3cccs3)C(=O)c3ccccc3C2=O)CC1 | 19.2 µM |
| O=C1C(Nc2ccccc2)=C(N2CCCCC2)C(=O)c2ccccc21 | 8.69 µM |
| COc1ccc(C(=O)NC2=C(c3ccccc3)C(=O)c3ccccc3C2=O)cc1 | 21.5 µM |
| CCN1c2ccccc2NC2N=C(OC)C(c3ccccc3)C21 (centres undefined) | 11.1 µM |
| C=CCNC1=C(NCCN(CC)CC)C(=O)c2ccccc2C1=O | 9.17 µM |
| CCN(CC)CCCNC1=C(Nc2ccccc2)C(=O)c2ccccc2C1=O | 21.1 µM |
| COc1ccc(C(=O)NC2=C(c3ccc(OC)cc3)C(=O)c3ccccc3C2=O)cc1 | 15 µM |
| O=C1C(NS(=O)(=O)c2ccc(Br)s2)=C(N2CCOCC2)C(=O)c2ccccc21 | 23.2 µM |
| C=CCNC1=C(N2CCSCC2)C(=O)c2ccccc2C1=O | 12.3 µM |
| C=CCNC1=C(Cl)C(=O)c2ccccc2C1=O | 5.18 µM and 7.1 µM |
| CC(=O)NC1=C(c2ccccc2)C(=O)c2ccccc2C1=O | 15.2 µM |
| O=C1C(NS(=O)(=O)c2ccc(Br)cc2)=C(N2CCOCC2)C(=O)c2ccccc21 | 12.2 µM |
| COc1ccc(C2=C(NC(=O)c3ccc4ccccc4c3)C(=O)c3ccccc3C2=O)cc1 | > 70 µM (inactive) |
| C=CCNC1=C(N2CCCCC2)C(=O)c2ccccc2C1=O | 2.66 µM |
| O=C(NC1=C(c2ccccc2)C(=O)c2ccccc2C1=O)c1ccccc1 | 20.6 µM |
| O=C1C(NS(=O)(=O)c2ccc(Br)s2)=C(N2CCSCC2)C(=O)c2ccccc21 | 29.1 µM |
| COc1ccc(C2=C(NC(=O)c3ccccc3OC)C(=O)c3ccccc3C2=O)cc1 | > 70 µM (inactive) |
| C=CCNC1=C(N2CCN(C)CC2)C(=O)c2ccccc2C1=O | 20.1 µM |
| COc1cccc(-c2cc(C(=O)NC3=C(Cl)C(=O)c4ccccc4C3=O)ccc2OC)c1 | 22.4 µM |
| CN1CCN(C2=C(NS(=O)(=O)c3ccc(Br)s3)C(=O)c3ccccc3C2=O)CC1 | 13.9 µM |
| CN1CCN(C2=C(NC(=O)c3ccc(Br)cc3)C(=O)c3ccccc3C2=O)CC1 | 3.05 µM |

| Structure (SMILES) | AC50 |
| --- | --- |
| C=CCNC1=C(N(C)C(C)=O)C(=O)c2ccccc2C1=O | 0.274 µM |
| Cc1nc2ccccc2n1/N=C/c1ccc([N+](=O)[O-])s1 | 6.5 µM |
| O=C(NC1=C(N2CCOCC2)C(=O)c2ccccc2C1=O)c1ccc(Br)cc1 | 15.9 µM |
| O=C1C(NS(=O)(=O)c2ccc(Br)cc2)=C(c2ccccc2)C(=O)c2ccccc21 | 30.9 µM |
| O=C1C(NS(=O)(=O)c2ccc(Br)cc2)=C(N2CCN(c3ccccc3)CC2)C(=O)c2ccccc21 | 25.2 µM |
| O=C1C(Nc2ccccc2)=C(N2CCOCC2)C(=O)c2ccccc21 | 29.3 µM and 24.5 µM |
| NC1=C(c2ccccc2)C(=O)c2ccccc2C1=O | 28.5 µM |
| C=CCNC1=C(NS(=O)(=O)c2cccs2)C(=O)c2ccccc2C1=O | 24.4 µM |
| CN1CCN(C2=C(NC(=O)c3ccccc3)C(=O)c3ccccc3C2=O)CC1 | 5.15 µM |
| CC(=O)NC1=C(c2ccc(Oc3ccccc3)cc2)C(=O)c2ccccc2C1=O | 14.2 µM |
| O=C(NC1=C(c2ccccc2)C(=O)c2ccccc2C1=O)c1ccc(Br)cc1 | 28.9 µM |
| CN1CCN(C2=C(NS(=O)(=O)c3ccccc3)C(=O)c3ccccc3C2=O)CC1 | 11.1 µM |
| CCN(CC)CCNC1=C(Nc2ccccc2)C(=O)c2ccccc2C1=O | 36.4 µM |
| NC1=C(NC(=O)c2ccccc2)C(=O)c2ccccc2C1=O | 10.1 µM |
| O=C(NC1=C(N2CCSCC2)C(=O)c2ccccc2C1=O)c1ccc(Br)cc1 | 28.1 µM |
| CC(=O)NC1=C(c2cccc(Cl)c2)C(=O)c2ccccc2C1=O | 11.5 µM |
| CC(=O)N(C)C1=C(N2CCCCC2)C(=O)c2ccccc2C1=O | 2.67 µM |
| COc1ccc(C2=C(NC(=O)c3ccccc3Cl)C(=O)c3ccccc3C2=O)cc1 | 17.1 µM |
| O=C(NC1=C(N2CCOCC2)C(=O)c2ccccc2C1=O)c1ccccc1 | 18.2 µM |
| CCN1CCN(C2=C(NS(=O)(=O)c3ccc(Br)s3)C(=O)c3ccccc3C2=O)CC1 | 26.1 µM |
| O=C(NC1=C(N2CCN(c3ccccc3)CC2)C(=O)c2ccccc2C1=O)c1ccccc1 | > 70 µM (inactive) |
| O=C1C(NS(=O)(=O)c2cccs2)=C(N2CCOCC2)C(=O)c2ccccc21 | 21.1 µM |

Test system: not listed separately
Assay: as above
Conditions: SK-MEL-5 viability, ATP luminescence (CellTiter-Glo), 24 h; at 35 µM (top of the series)
Procedure, shortened: as §1

| Structure (SMILES) | activity change, negative = inhibition |
| --- | --- |
| C=CCNC1=C(NCC=C)C(=O)c2ccccc2C1=O | -6.6% (inactive) |
